From ChEMBL document CHEMBL5724801, “EUbOPEN Chemogenomics Library - Multiplex” (2024)
Several values for one entry are separate records, joined by “and”; a condition that tells them apart may be missing. Identical values can stand only once.

How the values were obtained:
[1] = system: U2OS; experiment: Multiplex assay against U2OS; assay type: toxicity, cell-based; conditions: human
Procedure, shortened: (§1)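 On a CQ1 microscope at 37°C and 5% CO2, live cells were imaged after compound addition. They had been stained at seeding with Hoechst33342, BioTracker Green Microtubule Cytoskeleton Dye, MitoTracker Red and Annexin V Alexa Fluor 680. CellPathfinder machine-learning gating assigned cells to Hoechst high-intensity objects or normal cells, normal cells to healthy, pyknosed or fragmented nuclei, and pyknosed cells to mitotic or apoptotic. Tubulin, mitochondrial-mass and membrane-permeability phenotypes are per cents of healthy-nucleus cells.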

[2] = system: Fibroblast; experiment: Multiplex assay against human fibroblast; assay type: toxicity, cell-based; procedure, shortened: as §1
[3] = 24 h, 10 µM, compound concentration 10 uM
[4] = 48 h, 1 µM, compound concentration 1 uM
[5] = 48 h, 10 µM, compound concentration 10 uM
[6] = 12 h, 1 µM, compound concentration 1 uM
[7] = 12 h, 10 µM, compound concentration 10 uM
[8] = 24 h, 1 µM, compound concentration 1 uM

COCCn1c(C)c(C)s/c1=N\C(=O)C1C(C)(C)C1(C)C
Population Apoptotic (%) [1, 3]: 80% and 88% | Population Fragmented Nuclei (%) [1, 3]: 28% and 21% | Population Healthy Nuclei (%) [1, 3]: 58% and 66% | Population Hoechst High Intensity Objects (%) [1, 3]: 1% | Population Membrane Permeable-Phenotype (%) [1, 3]: 8% and 10% | Population Mitochondria Different-Phenotype (%) [1, 3]: 8% and 1% | Population Mitotic Cells (%) [1, 3]: 19% and 11% | Population Normal (%) [1, 3]: 98% | Population Pyknosed Nuclei (%) [1, 3]: 12% | Population Tubulin-Different-Phenotype (%) [1, 3]: 2% and 9% | Total Cell Count [1, 3]: 257 and 141 | Population Apoptotic (%) [1, 4]: 94% and 100% | Population Fragmented Nuclei (%) [1, 4]: 12% and 15% | Population Healthy Nuclei (%) [1, 4]: 79% | Population Hoechst High Intensity Objects (%) [1, 4]: 1% | Population Membrane Permeable-Phenotype (%) [1, 4]: 5% and 9% | Population Mitochondria Different-Phenotype (%) [1, 4]: 2% and 1% | Population Mitotic Cells (%) [1, 4]: 5% and 0% | Population Normal (%) [1, 4]: 98% | Population Pyknosed Nuclei (%) [1, 4]: 8% and 4% | Population Tubulin-Different-Phenotype (%) [1, 4]: 4% and 5% | Total Cell Count [1, 4]: 459 and 218 | Population Apoptotic (%) [1, 5]: 81% and 96% | Population Fragmented Nuclei (%) [1, 5]: 22% and 15% | Population Healthy Nuclei (%) [1, 5]: 62% and 71% | Population Hoechst High Intensity Objects (%) [1, 5]: 2% and 1% | Population Membrane Permeable-Phenotype (%) [1, 5]: 11% and 4% | Population Mitochondria Different-Phenotype (%) [1, 5]: 4% | Population Normal (%) [1, 5]: 97% and 98% | Population Pyknosed Nuclei (%) [1, 5]: 14% and 12% | Population Tubulin-Different-Phenotype (%) [1, 5]: 5% and 2% | Total Cell Count [1, 5]: 305 and 206 | Population Apoptotic (%) [2, 6]: 43% and 40% | Population Fragmented Nuclei (%) [2, 6]: 18% and 22% | Population Healthy Nuclei (%) [2, 6]: 69% and 57% | Population Hoechst High Intensity Objects (%) [2, 6]: 0% and 4% | Population Membrane Permeable-Phenotype (%) [2, 6]: 0% and 1% | Population Mitochondria Different-Phenotype (%) [2, 6]: 7% and 5% | Population Mitotic Cells (%) [2, 6]: 56% and 60% | Population Normal (%) [2, 6]: 99% and 95% | Population Pyknosed Nuclei (%) [2, 6]: 11% and 19% | Population Tubulin-Different-Phenotype (%) [2, 6]: 34% and 32% | Total Cell Count [2, 6]: 136 and 133 | Population Apoptotic (%) [2, 7]: 64% and 37% | Population Fragmented Nuclei (%) [2, 7]: 19% and 38% | Population Healthy Nuclei (%) [2, 7]: 59% and 40% | Population Hoechst High Intensity Objects (%) [2, 7]: 2% and 6% | Population Mitochondria Different-Phenotype (%) [2, 7]: 14% and 8% | Population Mitotic Cells (%) [2, 7]: 35% and 62% | Population Normal (%) [2, 7]: 97% and 93% | Population Pyknosed Nuclei (%) [2, 7]: 20% and 21% | Population Tubulin-Different-Phenotype (%) [2, 7]: 56% and 64% | Total Cell Count [2, 7]: 167 and 120 | Population Apoptotic (%) [2, 8]: 64% and 54% | Population Fragmented Nuclei (%) [2, 8]: 15% and 28% | Population Healthy Nuclei (%) [2, 8]: 72% and 54% | Population Hoechst High Intensity Objects (%) [2, 8]: 2% and 3% | Population Membrane Permeable-Phenotype (%) [2, 8]: 1% and 5% | Population Mitochondria Different-Phenotype (%) [2, 8]: 5% | Population Mitotic Cells (%) [2, 8]: 35% and 45% | Population Normal (%) [2, 8]: 97% and 96% | Population Pyknosed Nuclei (%) [2, 8]: 11% and 17% | Population Tubulin-Different-Phenotype (%) [2, 8]: 38% and 37% | Total Cell Count [2, 8]: 122 and 132 | Population Apoptotic (%) [2, 3]: 68% and 33% | Population Fragmented Nuclei (%) [2, 3]: 20% and 40% | Population Healthy Nuclei (%) [2, 3]: 59% and 36% | Population Hoechst High Intensity Objects (%) [2, 3]: 4% and 3% | Population Membrane Permeable-Phenotype (%) [2, 3]: 0% and 11% | Population Mitochondria Different-Phenotype (%) [2, 3]: 15% and 19% | Population Mitotic Cells (%) [2, 3]: 31% and 66% | Population Normal (%) [2, 3]: 95% and 96% | Population Pyknosed Nuclei (%) [2, 3]: 19% and 23% | Population Tubulin-Different-Phenotype (%) [2, 3]: 61% and 66% | Total Cell Count [2, 3]: 154 and 120 | Population Apoptotic (%) [2, 4]: 60% | Population Fragmented Nuclei (%) [2, 4]: 23% and 31% | Population Healthy Nuclei (%) [2, 4]: 63% and 56% | Population Hoechst High Intensity Objects (%) [2, 4]: 4% and 7% | Population Membrane Permeable-Phenotype (%) [2, 4]: 0% and 2% | Population Mitochondria Different-Phenotype (%) [2, 4]: 4% | Population Mitotic Cells (%) [2, 4]: 40% | Population Normal (%) [2, 4]: 95% and 92% | Population Pyknosed Nuclei (%) [2, 4]: 12% and 11% | Population Tubulin-Different-Phenotype (%) [2, 4]: 43% and 45% | Total Cell Count [2, 4]: 123 and 140 | Population Apoptotic (%) [2, 5]: 75% and 58% | Population Fragmented Nuclei (%) [2, 5]: 23% and 49% | Population Healthy Nuclei (%) [2, 5]: 56% and 34% | Population Hoechst High Intensity Objects (%) [2, 5]: 7% and 8% | Population Membrane Permeable-Phenotype (%) [2, 5]: 0% and 14% | Population Mitochondria Different-Phenotype (%) [2, 5]: 22% and 11% | Population Mitotic Cells (%) [2, 5]: 25% and 41% | Population Normal (%) [2, 5]: 92% and 91% | Population Pyknosed Nuclei (%) [2, 5]: 20% and 16% | Population Tubulin-Different-Phenotype (%) [2, 5]: 67% and 65% | Total Cell Count [2, 5]: 151 and 111
